Results on two molecules are retold here after publication PMC3861893 (Journal of medicinal chemistry, 2012).

The test system of data set [1] is antigen-specific CD8+ T cells. Nature of the data set: In vivo cellular immune response assay. Also noted: species or system C57BL/6 (B6) mice. As to conditions: for response rate of tetramer positive CD8+ T cells (day 7 = 100%): average, n = 3. The essentials: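 Mice aged 6-8 weeks immunized i.v. with 200 μL of 100 μg Trp1455/9M peptide, 50 μg anti-CD40 mAb (FGK-45.5) and 50 μg TLR2 agonist (test compound, Pam2CSK4 or Pam3CSK4). Submandibular blood taken on days 7, 21 and 34, red cells lysed with ammonium chloride. Stained 40 min on ice with anti-CD8a, PE Trp1455/9M/H-2Db tetramer and anti-MHC II. Tetramer+ CD8+ cells gated by flow cytometry; n=3.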

The target of a further data set is TLR2 (Homo sapiens, UniProt O60603). Nature of the data set: In cyto europium TRF competition binding assay. As to conditions: Ki (summary statement), cell line not specified, summary in discussion.
Sequence of TLR2 (O60603 21-784): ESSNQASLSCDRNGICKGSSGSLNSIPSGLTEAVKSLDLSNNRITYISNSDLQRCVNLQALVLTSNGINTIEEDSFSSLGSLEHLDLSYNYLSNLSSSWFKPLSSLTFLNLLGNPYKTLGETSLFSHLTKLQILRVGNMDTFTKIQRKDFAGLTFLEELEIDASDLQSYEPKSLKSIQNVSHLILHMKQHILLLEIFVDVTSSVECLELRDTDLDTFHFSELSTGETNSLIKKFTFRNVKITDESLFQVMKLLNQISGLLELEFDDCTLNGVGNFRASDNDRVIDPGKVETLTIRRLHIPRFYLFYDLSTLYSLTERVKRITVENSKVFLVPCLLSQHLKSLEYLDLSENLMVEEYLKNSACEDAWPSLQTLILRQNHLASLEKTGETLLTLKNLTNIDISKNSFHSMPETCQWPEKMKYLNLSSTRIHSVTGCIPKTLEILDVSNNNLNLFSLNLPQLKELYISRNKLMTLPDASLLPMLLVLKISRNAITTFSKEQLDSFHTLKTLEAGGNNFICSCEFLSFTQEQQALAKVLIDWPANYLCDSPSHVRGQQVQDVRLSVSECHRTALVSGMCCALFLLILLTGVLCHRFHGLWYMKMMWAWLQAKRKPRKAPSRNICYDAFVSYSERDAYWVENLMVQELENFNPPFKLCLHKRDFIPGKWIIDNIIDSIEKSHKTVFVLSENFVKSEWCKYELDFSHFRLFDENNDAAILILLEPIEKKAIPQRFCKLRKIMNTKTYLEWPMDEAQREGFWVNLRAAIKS

A value given as a limit tells only on which side of the number the result lay.

For the molecule `CCCCCCCCCCCCCCCC(=O)OC[C@H](CSC[C@H](NC(=O)COCC(=O)NCCCOCCOCCOCCCNC(C)=O)C(=O)NCC(=O)N[C@H](CO)C(=O)NCCCOCCOCCOCCCNC(=O)COCC(N)=O)OC(=O)CCCCCCCCCCCCCCC` [Compound 10], the “response rate of tetramer positive CD8+ T cells (day 7 = 100%)” value in data set [1] (day 21 post-immunization) is given as 25.7%; in data set [1] (day 34 post-immunization), 12.7%. Also, the “signs or symptoms of stress or toxicity in mice” value in data set [1] (over the course of the experiment (34 days), 50 μg i.v.) was “No signs or symptoms of stress or toxicity were observed”.
`CCCCCCCCCCCCCCCC(=O)OC[C@H](CSC[C@H](NC(=O)COCC(=O)NCCCOCCOCCOCCCNC(=O)CCSC1CC(=O)N(CCNC(=O)CCCCCN2C(=CC=C3CCCC(C=CC4=[N+](CCCCS(=O)(=O)O)c5ccc(S(=O)(=O)[O-])cc5C4(C)C)=C3Oc3ccc(S(=O)(=O)O)cc3)C(C)(C)c3cc(S(=O)(=O)O)ccc32)C1=O)C(=O)NCC(=O)N[C@H](CO)C(=O)NCCCOCCOCCOCCCNC(=O)COCC(N)=O)OC(=O)CCCCCCCCCCCCCCC` (stereo partly shown) [Compound 13, IRDye800CW-Mpr-PEGO-Dhc(Pam2)-Gly-DSer-PEGO-NH2]: the Ki at TLR2 was under 100 nM.
